In ChEMBL document CHEMBL1128684, “The serotonin 5-HT4 receptor. 2. Structure-activity studies of the indole carbazimidamide class of agonists” (J Med Chem, 1995):

Legend:
[1] = molecular target: 5-hydroxytryptamine receptor 4 (Cavia porcellus) (UniProt O70528); test: 5-hydroxytryptamine 4 receptor agonistic activity was measured by twitch response enhancing activity in electrically stimulated guinea pig ileum preparation; format: functional, tissue-based
How it was run: (§1)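 Longitudinal muscle strips of guinea pig ileum kept in tyrode solution with 0.1 μM methylsergide. Twitch contractions (2–3 s) evoked through platinum electrodes by square-wave pulses at 0.1 Hz and 2 ms duration. Once a stable submaximal response was reached, noncumulative concentration–response curves were built for the agonists.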

[2] = molecular target: Serotonin 3 (5-HT3) receptor; test: Antagonistic activity against 5-hydroxytryptamine 3 receptor in guinea pig ileum assay
[3] = molecular target: T1, 5-hydroxytryptamine receptor 2A (Rattus norvegicus, UniProt P14842); test: (§2) Agonistic activity against 5-hydroxytryptamine 2A receptor in rat cortex using [3H]ketanserin; format: tissue-based
How it was run: (§3)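 Binding to rat cortex. Table footnote lists [3H]ketanserin as the radioligand.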

[4] = molecular target: 5-hydroxytryptamine receptor 4 (Cavia porcellus) (UniProt O70528); test: Relative efficacy compared to serotonin(1) in 5-hydroxytryptamine 4 assay; format: functional; how it was run: as §1
[5] = molecular target: T1, 5-hydroxytryptamine receptor 2A; test: Agonistic activity against 5-hydroxytryptamine 2A receptor in rat cortex using [3H]-ketanserin; format: tissue-based; how it was run: as §3
[6] = molecular target: T1, 5-hydroxytryptamine receptor 2A; test: as §2; format: functional, tissue-based

T1 sequence (P14842 whole entry): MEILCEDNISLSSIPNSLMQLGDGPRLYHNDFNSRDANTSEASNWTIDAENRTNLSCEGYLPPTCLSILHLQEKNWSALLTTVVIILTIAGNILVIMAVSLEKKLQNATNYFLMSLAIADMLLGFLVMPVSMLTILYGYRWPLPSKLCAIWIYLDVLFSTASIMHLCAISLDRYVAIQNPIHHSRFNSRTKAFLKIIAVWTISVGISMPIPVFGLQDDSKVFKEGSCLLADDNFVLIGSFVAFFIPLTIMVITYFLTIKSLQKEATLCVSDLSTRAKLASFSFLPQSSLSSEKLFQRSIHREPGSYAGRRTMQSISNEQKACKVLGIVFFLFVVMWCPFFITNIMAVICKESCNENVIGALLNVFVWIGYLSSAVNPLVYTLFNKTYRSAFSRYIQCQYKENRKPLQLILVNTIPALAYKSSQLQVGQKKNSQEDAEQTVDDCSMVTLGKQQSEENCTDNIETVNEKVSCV
Chain of 5-hydroxytryptamine receptor 4 (Cavia porcellus) (O70528 whole entry): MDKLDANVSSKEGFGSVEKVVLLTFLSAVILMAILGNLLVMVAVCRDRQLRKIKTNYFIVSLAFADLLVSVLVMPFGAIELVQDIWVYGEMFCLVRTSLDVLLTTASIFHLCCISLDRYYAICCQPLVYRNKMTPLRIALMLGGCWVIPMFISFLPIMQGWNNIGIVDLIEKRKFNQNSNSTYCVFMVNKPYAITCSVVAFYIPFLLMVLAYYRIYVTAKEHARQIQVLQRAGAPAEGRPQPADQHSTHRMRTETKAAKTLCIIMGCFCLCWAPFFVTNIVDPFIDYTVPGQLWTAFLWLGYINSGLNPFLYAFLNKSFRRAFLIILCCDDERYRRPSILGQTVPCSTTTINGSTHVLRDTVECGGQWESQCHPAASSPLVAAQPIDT

Row | Structure (SMILES) | pD2 [1] | pA2 [2] | Ki [3] [µM] | Relative efficacy [4] | Ki [5] [µM] | Ki [6] [µM]
1 | CCCCC/N=C(/N)N/N=C/c1c[nH]c2ccc(OCC=C(C)C)cc12 | 8.15 | < 5 | 6.31 | 2.2 | – | –
2 | CCCCC/N=C(/N)N/N=C/c1c[nH]c2ccc(OC(C)C)cc12 | 6.8 | < 5 | – | 0.5 | 2.51 | –
3 | CN1CCN=C1N/N=C/c1c[nH]c2ccc(O)cc12 | < 4 | – | – | 0 | – | –
4 | N/C(=N/N=C/c1c[nH]c2ccc(O)cc12)NCCc1ccccc1Cl | 8.5 | – | – | 0.5 | – | –
5 | N/C(=N/N=C/c1c[nH]c2ccc(O)cc12)NCCNC(=O)c1ccccc1 | 8.5 | – | – | 0.5 | – | –
6 | Oc1ccc2[nH]cc(/C=N/Nc3ccccn3)c2c1 | 6.1 | – | – | 0.8 | – | –
7 | CCCCC/N=C(/N)N/N=C/c1[nH]nc2ccc(O)cc12 | < 4 | – | – | 0 | – | –
8 | CCCCC/N=C(/N)N/N=C/c1c[nH]c2ccc(OC(=O)CCCCC)cc12 | < 4 | – | – | 0 | – | –
9 | CCCCC/N=C(/N)N/N=C/c1c[nH]c2ccc(OC(=O)N(C)C)cc12 | < 7 | – | – | 0.7 | – | –
10 | CCCCC/N=C(/N)N/N=C/c1csc2ccc(OC)cc12 | 6.1 | – | – | 0.5 | – | –
11 | CCCCCCCCNC(=N)N/N=C/c1c[nH]c2ccc(O)cc12 | < 4 | – | – | 0 | – | –
12 | CCCCC/N=C(/N)N/N=C/c1csc2ccc(O)cc12 | < 7 | – | – | – | – | –
13 | CCCCC/N=C(/N)N/N=C/c1c[nH]c2ccc(OCC)cc12 | < 7 | – | – | 0.1 | – | –
14 | CCCCC/N=C(/N)N/N=C/c1c[nH]c2ccc(OCC(=O)N(C)C)cc12 | 7.3 | – | – | 1.4 | – | –
15 | CN(/N=C/c1c[nH]c2ccc(O)cc12)C(=N)N | 5.8 | – | – | 0.5 | – | –
16 | CCCCC/N=C(/N)N/N=C/c1c[nH]c2ccc(OCOC)cc12 | 7.5 | – | – | 0.7 | – | –
17 | CCCCC/N=C(/N)N/N=C/c1c[nH]c2ccc(OCCOC)cc12 | 6.6 | – | – | 0.7 | – | –
18 | CCCCC/N=C(/N)N/N=C/c1c[nH]c2ccc(OCCC(C)C)cc12 | 5.9 | – | – | 0.8 | – | –
19 | CCCCC/N=C(/N)N/N=C/c1c[nH]c2ccc([Si](C)(C)C)cc12 | < 5.5 | – | – | – | – | –
20 | CCCCC/N=C(/N)N/N=C/c1c[nH]c2ccc(OCCO)cc12 | 7.4 | – | – | 1 | – | –
21 | Oc1ccc2[nH]cc(/C=N/NC3=NCCN3)c2c1 | 7.3 | – | – | 0.7 | – | –
22 | CCCCC/N=C(/N)N/N=C/c1c[nH]c2ccc(NS(C)(=O)=O)cc12 | < 4 | – | – | 0 | – | –
23 | CCCCC/N=C(/N)N/N=C/c1c[nH]c2ccc(OC(=O)c3ccccc3)cc12 | 7 | – | – | 0.5 | – | –

Row | Structure (SMILES) | pD2 [1] | pA2 [2] | Ki [3] [µM] | Relative efficacy [4] | Ki [5] [µM] | Ki [6] [µM]
24 | Cl.N=C(N)N/N=C/c1c[nH]c2ccc(O)cc12 | 8.8 | < 5 | – | 1.5 | – | 0.24
25 | Oc1ccc2[nH]cc(/C=N/NC3=NCCS3)c2c1 | 6.5 | – | – | 0.5 | – | –
26 | CCCCC/N=C(/N)N/N=C/c1c[nH]c2ccc(OCc3ccccc3)cc12 | < 6 | – | – | 1.8 | – | –
27 | CCCCC/N=C(/N)N/N=C/c1c[nH]c2ccc(N)cc12 | 7.6 | – | – | 1.6 | – | –
28 | CCCCC/N=C(/N)N/N=C/c1c[nH]c2ccc(OC)nc12 | 7.1 | – | – | 1 | – | –
29 | N/C(=N/C(=O)NC1CCCCC1)N/N=C/c1c[nH]c2ccc(O)cc12 | 8.5 | – | – | 0.5 | – | –
30 | CCCCC/N=C(/N)N/N=C/c1c[nH]c2ccc(OCCN(C)C)cc12 | 7.6 | – | – | 0.3 | – | –
31 | CCCCC/N=C(/N)N/N=C/c1c[nH]c2ccccc12 | < 6 | – | – | 0.1 | – | –
32 | N/C(=N/N=C/c1c[nH]c2ccc(O)cc12)NCCCc1ccccc1 | 8.5 | – | – | 0.4 | – | –
33 | CCCC(=O)/N=C(/N)N/N=C/c1c[nH]c2ccc(O)cc12 | 7.7 | – | – | 1 | – | –
34 | N/C(=N/N=C/c1c[nH]c2ccc(O)cc12)NCCCO | 7.7 | – | – | 0.7 | – | –
35 | CCCCCCCN(C)C(=N)N/N=C/c1c[nH]c2ccc(O)cc12 | 8 | – | 2.34 | 1.6 | – | –
36 | CCCCC/N=C(/N)N/N=C/c1c[nH]c2ccc(O)nc12 | 7.8 | – | 1.35 | 0.9 | – | –
37 | N/C(=N/N=C/c1c[nH]c2ccc(O)cc12)NCCc1ccccc1 | 9.1 | – | – | 1 | – | –
38 | Oc1ccc2[nH]cc(/C=N/NC3=NCCC3)c2c1 | 7.1 | – | – | 1 | – | –
39 | Oc1ccc2[nH]cc(/C=N/Nc3ncc[nH]3)c2c1 | 8.2 | – | 1.62 | 1 | – | –
40 | CCCCC/N=C(/N)N/N=C/c1[nH]nc2ccc(OC)cc12 | < 4 | – | – | 0 | – | –
41 | Cl.N/C(=N/N=C/c1c[nH]c2ccc(O)cc12)NCCc1ccc(Cl)c(Cl)c1 | > 10 | < 5 | – | 0.1 | 0.191 | –
42 | CCCCCNC(=N)N/N=C/c1c[nH]c2ccc(O)cc12 | 9.3 | < 5 | 0.224 | 0.9 | – | –
43 | COc1cccc(CCNC(=N)N/N=C/c2c[nH]c3ccc(O)cc23)c1 | 8.9 | – | – | 0.5 | – | –
44 | CCCCCNC(=N)N/N=C/c1c[nH]c2ccc(OC)cc12 | 6.9 | – | – | 0.2 | – | –
45 | CCCCCN(C)C(=N)N/N=C/c1c[nH]c2ccc(O)cc12 | 7.7 | – | – | 0.3 | – | –
46 | N/C(=N/N=C/c1c[nH]c2ccc(O)cc12)NCCc1ccc(Cl)cc1 | 8.4 | – | – | 0.2 | – | –
